The values that follow come from ChEMBL document CHEMBL4266007, “Synthesis and Biological Evaluation of an Indazole-Based Selective Protein Arginine Deiminase 4 (PAD4) Inhibitor” (ACS Med Chem Lett, 2018).

Assay [1] deals with T1, Protein-arginine deiminase type-4 (Homo sapiens, UniProt Q9UM07). The assay is described as follows: Inhibition of PAD4 (unknown origin) preincubated for 15 mins followed by BAEE addition measured after 15 mins by spectrophotometric method.
The species entered for assay [2] is Homo sapiens. Put plainly: Ratio of Kinact/Ki for PAD4 (unknown origin) to Kinact/Ki for PAD3 (unknown origin).
The species entered for assay [3] is Homo sapiens. Put plainly: Ratio of Kinact/Ki for PAD1 (unknown origin) to Kinact/Ki for PAD2 (unknown origin).
The species named for assay [4] is Homo sapiens. Put plainly: Ratio of Kinact/Ki for PAD1 (unknown origin) to Kinact/Ki for PAD3 (unknown origin).
The species entered for assay [5] is Homo sapiens. Put plainly: Ratio of Kinact/Ki for PAD1 (unknown origin) to Kinact/Ki for PAD4 (unknown origin).
For assay [6], the species on record is Homo sapiens. Put plainly: Ratio of Kinact/Ki for PAD4 (unknown origin) to Kinact/Ki for PAD1 (unknown origin).
Assay [7] deals with T1, Protein-arginine deiminase type-4. The assay is described as follows: Inhibition of PAD4 in human HL60 cells assessed as reduction in A23187-induced citrullinated H4 level at 5 to 10 uM preincubated for 15 mins followed by A23187 addition measured after 15 mins by Western blot analysis. The class given is cell-based. A digest of the protocol:
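HL-60 cells differentiated into mature granulocytes, which express PAD4, then stimulated with a calcium ionophore to trigger histone H4 citrullination. Cell lysates were analysed by Western blot using an anti-citrulline histone H4 antibody.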

The species entered for assay [8] is Homo sapiens. The assay is described as follows: Ratio of Kinact/Ki for PAD4 (unknown origin) to Kinact/Ki for PAD2 (unknown origin).
The species entered for assay [9] is Homo sapiens. The assay is described as follows: Ratio of Kinact/Ki for PAD2 (unknown origin) to Kinact/Ki for PAD4 (unknown origin).
Assay [10] is filed under the species Homo sapiens. Put plainly: Ratio of Kinact/Ki for PAD2 (unknown origin) to Kinact/Ki for PAD3 (unknown origin).
The species named for assay [11] is Homo sapiens. The assay is described as follows: Ratio of Kinact/Ki for PAD2 (unknown origin) to Kinact/Ki for PAD1 (unknown origin).
For assay [12], the species on record is Homo sapiens. Put plainly: Ratio of Kinact/Ki for PAD3 (unknown origin) to Kinact/Ki for PAD4 (unknown origin).
The species entered for assay [13] is Homo sapiens. Put plainly: Ratio of Kinact/Ki for PAD3 (unknown origin) to Kinact/Ki for PAD2 (unknown origin).
The species named for assay [14] is Homo sapiens. The assay is described as follows: Ratio of Kinact/Ki for PAD3 (unknown origin) to Kinact/Ki for PAD1 (unknown origin).

Active and inactive are the calls of the source. No cut-off for these calls is given here.

T1 sequence (Q9UM07 whole entry): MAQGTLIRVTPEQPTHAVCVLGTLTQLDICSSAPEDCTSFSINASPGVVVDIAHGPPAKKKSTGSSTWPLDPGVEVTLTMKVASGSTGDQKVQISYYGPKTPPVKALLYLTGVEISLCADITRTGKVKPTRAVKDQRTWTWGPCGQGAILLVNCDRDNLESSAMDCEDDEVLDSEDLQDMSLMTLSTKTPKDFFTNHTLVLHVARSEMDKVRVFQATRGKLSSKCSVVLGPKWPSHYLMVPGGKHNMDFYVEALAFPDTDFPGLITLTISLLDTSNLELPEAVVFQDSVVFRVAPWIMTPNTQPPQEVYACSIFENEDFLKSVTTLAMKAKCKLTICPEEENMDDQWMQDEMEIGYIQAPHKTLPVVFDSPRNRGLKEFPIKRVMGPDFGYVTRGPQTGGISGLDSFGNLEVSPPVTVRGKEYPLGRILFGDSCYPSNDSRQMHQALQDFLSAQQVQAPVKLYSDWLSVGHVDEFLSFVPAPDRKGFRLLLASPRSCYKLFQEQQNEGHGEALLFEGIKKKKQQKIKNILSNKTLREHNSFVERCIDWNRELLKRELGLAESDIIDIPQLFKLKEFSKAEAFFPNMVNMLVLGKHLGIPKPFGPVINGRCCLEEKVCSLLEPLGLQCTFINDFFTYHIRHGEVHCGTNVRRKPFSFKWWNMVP

As usually defined, the IC50 is the point on the concentration scale where inhibition reaches its midpoint. Low values mean greater potency, high ones weaker potency. Consider `Cn1cc(CCCNC(=N)CCl)c2ccccc21`, for which the IC50 in assay [1] came out at 190 µM.
Turning to `N=C(CCl)NCCCc1nn(CC2CCCC2)c2ccc(Cl)cc12`, the Ratio in the assay filed under Homo sapiens [2] worked out at 1.6.
On to `CC(C)(C)n1nnc([C@H](CCCNC(=N)CCl)NC(=O)c2cccc(C(=O)O)c2)n1`, for which the Ratio in the assay listed under Homo sapiens [3], in the assay filed under Homo sapiens [4] and in the assay filed under Homo sapiens [5] was greater than 3 in each case.
For `N=C(CCl)NCCCc1nn(CC2CCCC2)c2cc(Cl)c(Cl)c(Cl)c12`, the Ratio worked out at 2700 in the assay listed under Homo sapiens [6], 11 in the assay filed under Homo sapiens [2] and 58 in the assay listed under Homo sapiens [8]. For the same compound, in assay [7], the inhibition result is “Active”.
For `N=C(CCl)NCCCc1nn(CC2CCCC2)c2cccc(Cl)c12`, the Ratio in the assay listed under Homo sapiens [2] was 1.3.
As for `N=C(CCl)NCCC[C@H](NC(=O)c1ccccc1)C(N)=O`, the inhibition entry in [7] is “Active”.
With `N=C(CCl)NCCCc1nn(CC2CCCC2)c2cc(Cl)ccc12`, in the assay listed under Homo sapiens [2], the Ratio was found to be 2.
For the compound `CCN1Cc2ccc(C(=O)N[C@@H](CCCNC(=N)CF)c3nc4c(OC)cccc4n3C)cc2C1=O`, the Ratio in the assay listed under Homo sapiens [9], in the assay filed under Homo sapiens [10] and in the assay listed under Homo sapiens [11] was greater than 5 in each case.
Turning to `N=C(CCl)NCCCc1nn(CC2CCCC2)c2cc(Cl)cc(Cl)c12`, the Ratio in the assay listed under Homo sapiens [6] was found to be 3300; in the assay listed under Homo sapiens [2], 7.5; in the assay listed under Homo sapiens [8], 72.
In the case of `N=C(CCl)NCCCC1NC(=O)N(Cc2ccc(-c3ccccc3Cl)cc2)C1=O` (racemic), the Ratio in the assay filed under Homo sapiens [12], in the assay listed under Homo sapiens [13] and in the assay listed under Homo sapiens [14] was greater than 10 throughout.
